Results published in ChEMBL document CHEMBL3244273, “Analgesic activity of novel spiro heterocycles. 2-Amino-7-oxa-3-thia-1-azaspiro[5,5]undec-1-enes and related compounds” (J Med Chem, 1978).
The source made the active and inactive calls.

What was measured:
Rattus norvegicus [1] = assay: Analgesic activity against po dosed yeast-induced inflamed foot Sprague-Dawley rat model assessed as increase in pain threshold in inflamed paw measured after 2 hrs; type: functional
Mus musculus [2] = assay: Analgesic activity in po dosed CF-1 mouse assessed as reduction in phenylquinone-induced writhing responses administered 15 mins prior to phenylquinone challenge; type: functional
Rattus norvegicus [3] = organism: Rattus norvegicus; assay: Antiinflammatory activity against mycobacterial adjuvant-induced arthritis in rat; type: functional, organism-based
[4] = Retardation factor of the compound using benzene-ethyl acetate at ratio of 1:1 as solvent system by thin layer chromatography; type: physicochemical
[5] = Acute toxicity in ip dosed CF-1S mouse assessed as mortality measured for 24 hrs; type: organism-based; conditions: in vivo
In short: (§1)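 Male and female CF-1S mice (17-25 g) received the compound suspended in gum acacia solution, orally or intraperitoneally, in groups of six to ten per dose level. Mortality was followed for 24 h after ip dosing and for 5 days after oral dosing. LD50 was calculated by the Miller-Tainter method.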

Rattus norvegicus [6] = assay: Analgesic activity in po dosed Sprague-Dawley rat by tail flick assay; type: functional
[7] = Acute toxicity in po dosed CF-1S mouse assessed as mortality measured for 5 days; type: organism-based; conditions: in vivo; in short: as §1
[8] = Retardation factor of the compound using benzene-triethylamine at ratio of 9:1 as solvent system by thin layer chromatography; type: physicochemical
Mus musculus [9] = assay: Analgesic activity in CF-1 mouse assessed as reduction in phenylquinone-induced writhing responses at 200 mg/kg, po administered 15 mins prior to phenylquinone challenge; type: functional
In short: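 Fifteen min later they received 0.25 mL ip of 0.02% 2-phenyl-1,4-benzoquinone in 19:1 water-ethanol. Writhes were counted for 5 min starting 10 min after the injection, and % protection was calculated versus vehicle controls.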

[10] = Rattus norvegicus, Sprague-Dawley, po, 2 h, read-out: ED50
[11] = Mus musculus, CF-1, po, read-out: ED50

Row | SMILES | ED50 (Rattus norvegicus [1]; [10]) [mg/kg] | ED50 (Mus musculus [2]; [11]) [mg/kg] | Activity (Rattus norvegicus [3]) | other results
1 | O=C(/N=C1\NC2(CCCCO2)CCS1)c1ccccc1O (stereo not given) | > 200 | > 200 | inactive | 
2 | NC1=NC2(CCCCO2)CCC1.O=C(O)/C=C\C(=O)O (racemic) | > 50 | > 200 |  | 
3 | Cl.O=C(/C=C/c1ccccc1)/N=C1\NC2(CCCCO2)CCS1 (stereo not given) | 2.5 | 17 | inactive | 
4 | O=C(/N=C1\NC2(CCCCO2)CCS1)c1ccccc1Cl (stereo not given) |  | > 200 | inactive | 
5 | O=C(/N=C1\NC2(CCCCC2)CCS1)c1ccc(F)cc1 | > 100 | > 200 | inactive | 
6 | CC1(C(=O)/N=C2\NC3(CCCCO3)CCS2)CCCCC1 (stereo not given) | 16 | > 200 | inactive | 
7 | O=C(/N=C1\NC2(CCCCO2)CCS1)c1cccc(F)c1 (stereo not given) | 1.3 | 9.2 | inactive | 
8 | O=C(/N=C1\NCCCS1)c1ccc(F)cc1 | > 200 | > 100 | inactive | Rf [4]: 0.36
9 | O=C(/N=C1\NC2(CCCCO2)CCS1)c1ccc(F)cc1 (single isomer, unassigned; (+)) [listing 1 of 2 here] |  |  |  | ED50 (Mus musculus [2]): 8.8 mg/kg
10 | Cl.c1ccc(C2=NC3(CCCCO3)CCS2)cc1 (racemic) | > 200 | > 200 |  | 
11 | O=C(/N=C1\NC2(CCCCO2)CCS1)C12CC3CC(CC(C3)C1)C2 (stereo not given) | 14 | > 200 | inactive | 
12 | O=C(/N=C1\NC2(CCCCO2)CCS1)c1ccc(F)cc1 (stereo in doubt; 33) [listing 1 of 2 here] |  |  |  | LD50 at 24 h [5]: 1370 mg/kg; ED50 (Rattus norvegicus [1]): 2 mg/kg; ED50 (Mus musculus [2]): 49 mg/kg; ED50 (Rattus norvegicus [6]): 22.3 mg/kg; LD50 at 120 h [7]: 630 mg/kg
13 | O=C(/N=C1\NC2(CCCCO2)CCS1)c1ccco1 (stereo not given) |  | 42 | inactive | 
14 | Cc1cc(C)c(C(=O)/N=C2\NC3(CCCCO3)CCS2)c(C)c1 (stereo not given) | > 200 | > 200 | inactive | 
15 | O=C(/N=C1\NC2(CCCCO2)CCS1)c1ccc(Cl)cc1 (stereo not given) | 2.4 | 1.1 | inactive | 
16 | CC1CCCC2(CCSC(N)=N2)O1.O=C(O)/C=C\C(=O)O (stereo not given) | 3.2 | 25 |  | 
17 | O=C(/N=C1\NC2(CCCCO2)CCS1)c1ccc(F)cc1 (single isomer, unassigned; (-)) | 1.8 |  |  | ED50 (Mus musculus [2]): 28 mg/kg
18 | CC(=O)/N=C1\NC2(CCCCO2)CCS1 (stereo not given) | 1.9 | 3.1 | inactive | 
19 | O=C(/N=C1\NC2(CCCCO2)CCS1)c1cccc([N+](=O)[O-])c1 (stereo not given) | 8.2 | > 200 | inactive | 
20 | CCCCC1C(=O)N(c2ccccc2)N(c2ccccc2)C1=O [PHENYLBUTAZONE] | 25 | 45 |  | 
21 | NC1=NC2(CCCCC2)CCS1.O=C(O)/C=C\C(=O)O | 19 | 6.6 | inactive | ED50 (Rattus norvegicus [6]): > 50 mg/kg
22 | O=C1c2ccccc2C(=O)N1C1=NC2(CCCCO2)CCS1 (racemic) | 7 | 14.8 | inactive | 
23 | CC(=O)Oc1ccccc1C(=O)O [ASPIRIN] | 50 | 82 |  | 
24 | c1ccc(/N=C2\NC3(CCCCO3)CCS2)cc1 (racemic) | > 100 | > 200 |  | Rf [4]: 0.45
25 | NC1=NC2(CCCO2)CCS1.O=C(O)/C=C\C(=O)O (racemic) | 4 | 15 | inactive | 
26 | c1ccc(CNC2=NC3(CCCCO3)CCS2)cc1 (racemic) | > 100 | > 200 | inactive | Rf [4]: 0.15; Rf [8]: 0.5
27 | Cc1ccc(C(=O)/N=C2\NC3(CCCCO3)CCS2)cc1 (stereo not given) | 0.9 | 60 | inactive | LD50 at 24 h [5]: > 400 mg/kg; ED50 (Rattus norvegicus [6]): > 25 mg/kg; LD50 at 120 h [7]: 1120 mg/kg

Row | SMILES | ED50 (Rattus norvegicus [1]; [10]) [mg/kg] | ED50 (Mus musculus [2]; [11]) [mg/kg] | Activity (Rattus norvegicus [3]) | other results
28 | O=C(/N=C1\NC2(CCCCO2)CCS1)c1ccc(F)cc1 (stereo in doubt; 33) [listing 2 of 2 here] |  |  | inactive | 
29 | CNC1=NC2(CCCCO2)CCS1 (racemic) | 21 | 52 | inactive | 
30 | NC1=NC2(CCCC(c3ccccc3)O2)CCS1.O=C(O)/C=C\C(=O)O (stereo not given) | > 200 | 64 |  | 
31 | CC(C)(C)C(=O)/N=C1\NC2(CCCCO2)CCS1 (stereo not given) | 29 | 200 | inactive | inhibition in vivo at 200 mg/kg (Mus musculus [9]): -53%
32 | O=C(/N=C1\NC2(CCCCO2)CCS1)c1ccccc1 (stereo not given) | 2.6 | 5 | inactive | 
33 | COc1cccc(OC)c1C(=O)/N=C1\NC2(CCCCO2)CCS1 (stereo not given) | > 200 | > 200 | inactive | 
34 | NC1=NC2(CCCCO2)CCS1.O=C(O)/C=C\C(=O)O (racemic) | 0.6 | 3.6 | inactive | LD50 at 24 h [5]: 33 mg/kg; ED50 (Rattus norvegicus [6]): 12 mg/kg; LD50 at 120 h [7]: 120 mg/kg
35 | O=C(/N=C1\SCCCN1C(=O)c1ccc(F)cc1)c1ccc(F)cc1 |  |  |  | Rf [4]: 0.5
36 | COc1ccc(C(=O)/N=C2\NC3(CCCCO3)CCS2)cc1OC (stereo not given) | 4.5 | 200 | inactive | inhibition in vivo at 200 mg/kg (Mus musculus [9]): -75%
37 | S=C(/N=C1\NC2(CCCCO2)CCS1)Nc1ccccc1 (racemic) | > 200 | 200 | inactive | inhibition in vivo at 200 mg/kg (Mus musculus [9]): -48%
38 | CN1CC[C@]23c4c5ccc(O)c4O[C@H]2[C@@H](O)C=C[C@H]3[C@H]1C5.CN1CC[C@]23c4c5ccc(O)c4O[C@H]2[C@@H](O)C=C[C@H]3[C@H]1C5.O=S(=O)(O)O | 25 | 4.8 |  | ED50 (Rattus norvegicus [6]): 29.3 mg/kg
39 | COc1ccc2c3c1O[C@H]1[C@@H](O)C=C[C@H]4[C@@H](C2)N(C)CC[C@@]341.COc1ccc2c3c1O[C@H]1[C@@H](O)C=C[C@H]4[C@@H](C2)N(C)CC[C@@]341.O.O=P(O)(O)O.O=P(O)(O)O [CODEINE PHOSPHATE] | 40 | 18 |  | 
40 | N#Cc1ccc(C(=O)/N=C2\NC3(CCCCO3)CCS2)cc1 (stereo not given) | 1 | 60 | inactive | 
41 | O=C(/N=C1\NC2(CCCCO2)CCS1)c1cccs1 (stereo not given) | 3.8 | 48 | inactive | 
42 | O=C(/N=C1\NC2(CCCCO2)CCS1)c1ccc([N+](=O)[O-])cc1 (stereo not given) | 0.9 | 28 | inactive | 
43 | Cl.O=C(/N=C1\NC2(CCCO2)CCS1)c1ccc(F)cc1 (stereo not given) | 2 | 14.8 | inactive | 
44 | O=C(/N=C1\NC2(CCCCO2)CCS1)c1ccc(Br)cc1 (stereo not given) | 3.2 | > 200 | inactive | 
45 | O=C(/N=C1\NC2(CCCCO2)CCS1)c1cccc(C(F)(F)F)c1 (stereo not given) | 11 | > 200 | inactive | 
46 | CCC(=O)O[C@](Cc1ccccc1)(c1ccccc1)[C@H](C)CN(C)C [PROPOXYPHENE] | 60 | 48 |  | 
47 | COc1ccc(C(=O)/N=C2\NC3(CCCCO3)CCS2)cc1 (stereo not given) | 6 | 62 | inactive | 
48 | O=C(/N=C1\NC2(CCCCO2)CCS1)Nc1ccccc1 (racemic) | > 200 | > 200 |  | 
49 | O=C(/N=C1\NC2(CCCCO2)CCS1)c1ccc(F)cc1 (single isomer, unassigned; (+)) [listing 2 of 2 here] |  |  | inactive | 
50 | O=C(/N=C1\NC2(CCCCO2)CCS1)c1cccc2ccccc12 (stereo not given) | 28 | > 200 |  | 
51 | COc1ccc2c(c1)c(CC(=O)O)c(C)n2C(=O)c1ccc(Cl)cc1 [INDOMETHACIN] | 1.2 | 8.8 |  | 
52 | COc1cc(C(=O)/N=C2\NC3(CCCCO3)CCS2)cc(OC)c1OC (stereo not given) | > 200 | > 200 | inactive | 
53 | CC(=O)N(Cc1ccccc1)C1=NC2(CCCCO2)CCS1 (stereo not given) |  |  |  | Rf [4]: 0.37
